In the library only some 9.6% were active in any assay of this set; here they are far more common.
PMI act satM6P: PMI (human) activation, high substrate | P34949 | coupled PMI enzyme assay, resazurin fluorescence, 20 min; stronger effect = higher value; 1 = untreated enzyme, 0 = substrate-free blank | activation factor at 20 µM | 0.34% of 190,000 active | AID 1216;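 active means activation factor of 2 or more at 20 µM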
Target sequence (P34949 whole entry, looked up): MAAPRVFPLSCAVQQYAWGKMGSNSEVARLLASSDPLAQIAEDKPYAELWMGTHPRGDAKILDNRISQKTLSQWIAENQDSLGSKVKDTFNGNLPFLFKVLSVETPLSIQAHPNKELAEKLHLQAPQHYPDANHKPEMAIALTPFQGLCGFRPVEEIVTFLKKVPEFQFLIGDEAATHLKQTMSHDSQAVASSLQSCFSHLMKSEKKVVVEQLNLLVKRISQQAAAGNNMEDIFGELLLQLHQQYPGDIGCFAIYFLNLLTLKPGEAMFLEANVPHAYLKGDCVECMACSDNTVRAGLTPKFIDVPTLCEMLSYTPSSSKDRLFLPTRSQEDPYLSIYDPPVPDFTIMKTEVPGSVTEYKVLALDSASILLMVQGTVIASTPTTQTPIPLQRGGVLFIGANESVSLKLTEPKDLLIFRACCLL
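Test system: human phosphomannose isomerase with PGI, G6PDH, diaphorase coupling enzymes; Amount: PMI at 15 ng/mL final; Reagent: Mannose-6-phosphate 1.0 mM (near-saturating) plus 0.22 mM NADP+; Timing: 20 min, room temperature; Technique: resorufin fluorescence at Ex 544/Em 590 nm; Dosing: 20 µM single dose.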
PMI act: phosphomannose isomerase (human) activation; AID 1214; P34949; purified human PMI, coupled resazurin fluorescence, 20 min; stronger effect = higher value; 1 = vehicle control, 0 substrate-free wells; activation factor at 20 µM; 0.005% of 190,000 active;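 active means activation factor of 2 or more at 20 µM, relative to plate controls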
Lmaj promast: reduces viability of Leishmania major promastigotes; resazurin fluorescence viability; inhibition, % at 10 µM; 9% of 200,000 active; in the data active means inhibition above about 50%;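 further: promastigotes grown with compound for 44 hours at 28 °C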
HCT116 PTEN-null: suppresses growth of cells with PTEN deletion | HCT116 PTEN-null viability, CellTiter-Glo, 60 h; stronger effect = lower value | viability, % at 10 µM | 1.2% of 140,000 active | AID 827;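 active means viability at or below a set limit, 4 SD under the median of all tested compounds, cut at about 3.7% in these data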;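 further: PTEN knockout HCT116 line with beta catenin targeted HCT116 as companion control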
bCat KO growth: beta-catenin-lacking colon tumor cell growth suppression; HCT116 beta-catenin knockout viability, CellTiter-Glo, 60 h; stronger effect = lower value; viability, % at 10 µM; 1.5% of 140,000 active;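 active means viability at or under a set limit, the compound median less 4 SD, cut at about 6% in these data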;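 further: 0% = Hyamine 1622 control at 20 µM and 100% = untreated cell control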
* hit, by the source's call; / = no result given.

SMILES | PMI act satM6P | PMI act | Lmaj promast | HCT116 PTEN-null | bCat KO growth
COC(=O)[C@@]1(Cc2ccc(F)cc2)[C@H]2c3cc(C(=O)N4CCCC4)n(Cc4ccc(C(F)(F)F)nc4)c3C[C@H]2CN1C(=O)c1ccccc1 | 0.9 | 1 | 87* | 41 | 36
COc1ccc(N2CCN(C(=O)C3CCC(Cn4c(=S)[nH]c5ccccc5c4=O)CC3)CC2)cc1 (stereo not drawn) | 0.9 | 0.8 | 99* | 52 | 50
O=C(c1cccc(Cl)c1)c1nn(-c2ccccc2)c(=O)cc1C(F)(F)F | 0.9 | 0.9 | 35 | 1.1* | 2.5*
COCCCn1c(SCc2cccc(C(F)(F)F)c2)nc2cc(OC)c(OC)cc2c1=N | 0.9 | 0.9 | 28 | 72 | 70
CCCCCCCNC(=O)c1ccc(N2CCC3(CC2)OCCO3)c([N+](=O)[O-])c1 | 0.9 | 0.8 | 94* | 78 | 78
COc1ccccc1Nc1ncnc2ccc(C)cc12 | 1.1 | 1.1 | 71* | 90 | 75
COc1cccc(OC)c1OCC(C)CNCC1CCCO1 (stereo not drawn) | 1.1 | 1 | 85* | 89 | 82
COc1ccc(S(=O)(=O)N2CCCN(CCC(=O)Nc3cccc(C(F)(F)F)c3)CC2)cc1 | 1 | 1 | 100* | 91 | 86
Cn1c(CNc2ccccc2O)nc2ccccc21 | 0.4 | 0.7 | 89* | 71 | 63
CCOC(=O)c1sc(Nc2nc3ccc(OC)cc3s2)cc1C | 0.8 | 0.8 | -1 | 71 | 85
Cc1cc(S(=O)(=O)NCc2ccccc2)ccc1OCC(=O)Nc1cccc([N+](=O)[O-])c1 | 0.8 | 0.9 | 99* | 21 | 39
CC(C)NC(=O)COC(=O)c1cccc(NS(=O)(=O)/C=C/c2ccccc2)c1 | 1 | 1 | -3 | 107 | 95
COCCNC(=S)Nc1ccc2nc(N3CCCC3)cc(C)c2c1 | 0.9 | 1 | 100* | 89 | 78
COc1ccc(OC)c(-c2nc3c(C)n[nH]c(=O)c3[nH]2)c1 | 0.8 | 0.7 | 10 | 88 | 81
OC(COCCOc1ccc(Br)cc1)CN1CCCCC1 (stereo not drawn) | 1.1 | 1.1 | 71* | 89 | 90
COc1ccc(C(=O)NC(=S)NNC(=O)c2ccc(NC(C)=O)cc2)cc1Br | 1.1 | 1 | 77* | / | /
O=S(=O)(Nc1nc2ccccc2nc1NCCN1CCOCC1)c1cccc(Cl)c1 | 1 | 1.1 | 3 | 91 | 97
CCOC(=O)N1CCC(N2CCN(S(=O)(=O)CC)CC2)CC1 | 1 | 0.9 | 94* | 99 | 106
CCN(CCCc1ccccc1)CCCc1ccccc1 | 1.1 | 1.1 | 95* | 73 | 68
CCOc1ccc(C(C)=O)cc1CSC(=N)N | 1 | 0.9 | -2 | / | /
O=C(Nc1ccc(Cl)cc1)Nc1nnc(CSCc2ccc(Cl)cc2)s1 | 0.9 | 1 | 13 | 28 | 30
CN(C)c1ccc(C(=O)c2ccccc2)cc1 | 1 | 1 | -1 | 87 | 89
Cc1cc(C)cc(-n2nnnc2SCC(=O)Nc2cccc(NC(=O)c3ccco3)c2)c1 | 1 | 1 | 40 | 40 | 45
COCCSc1ccccc1C(=O)Nc1cc([N+](=O)[O-])ccc1OC | 1 | 1 | -2 | / | /
COCCSc1nc2c(c(=O)[nH]c(=O)n2C)n1CCC(C)C | 1 | 1 | -4 | 97 | 104
SMILES | PMI act satM6P | PMI act | Lmaj promast | HCT116 PTEN-null | bCat KO growth
Cc1ccc(/C=N/N2CCN(c3ccncc3S(=O)(=O)N3CCCCC3)CC2)cc1 | 0.8 | 0.8 | 67* | 100 | 98
CCOC(=O)c1sc(NC(=O)COC(=O)C(CCSC)NC(C)=O)nc1C (stereo not drawn) | 0.9 | 0.8 | 6 | 91 | 89
COC(CN(C(=O)CCl)C(C(=O)NC1CCCCC1)c1ccccc1C)OC (stereo not drawn) | 1.2 | 1.1 | 68* | 4 | 6
O=S(=O)(NCc1ccccc1)c1cccc2cccnc12 | 1 | 0.9 | 64* | 81 | 96
O=S1(=O)CCN(Cc2ccc(Cl)cc2)CC1 | 1 | 0.9 | -1 | 92 | 93
Cc1cccc(NC(=S)N2CCn3cccc3C2c2cccnc2)c1 (stereo not drawn) | 0.9 | 0.9 | 89* | 103 | 95
Cc1ccc(NC(=O)c2ccccc2NS(=O)(=O)c2ccc(Cl)s2)cc1 | 1.1 | 1.1 | 53* | 38 | 44
O=[N+]([O-])c1cccc(-c2noc(COc3ccccc3)n2)c1 | 1 | 0.4 | -2 | / | /
CCS(=O)(=O)Nc1cccc(C2=NN(S(=O)(=O)c3ccc(C)cc3)C(c3ccco3)C2)c1 (stereo not drawn) | 0.8 | 1.1 | 33 | / | /
N#Cc1ccccc1NC(=O)CNc1ccccc1N1CCCCC1 | 0.9 | 0.9 | 71* | 77 | 67
CCN(CC)S(=O)(=O)c1cccc(-c2cn3cc(C)ccc3n2)c1 | 1.1 | 0.9 | 85* | 81 | 86
CCN(CC)S(=O)(=O)c1cc(C(=O)OCC(=O)NC2CCCc3ccccc32)ccc1C (stereo not drawn) | 0.9 | 0.9 | 51* | 102 | 95
c1cncc(CNc2cccc(-c3nc4ccccc4[nH]3)c2)c1 | 1.1 | 1.1 | 67* | 90 | 87
Cc1ccc2[nH]c(=O)c(CN(CC3CCCO3)C(=S)NCc3ccco3)cc2c1 (stereo not drawn) | 1 | 0.8 | 57* | 86 | 85
C=CCOc1c(Br)cc(CNc2ccc(NC(=O)C(C)C)c(OC)c2)cc1OC | 0.6 | 0.7 | 99* | 73 | 59
CSc1ccc(CN2CCN(C(=O)c3ccc([N+](=O)[O-])cc3)CC2)cc1 | 0.9 | 0.9 | 69* | / | /
CC(C)(C)NC(=O)NC(=O)COC(=O)CNS(=O)(=O)c1ccc(Br)cc1Cl | 0.9 | 1 | -5 | / | /
Cc1c(C(=O)NCc2cccnc2)sc2nc(-c3ccc(F)cc3)cn12 | 0.9 | 0.9 | 96* | 83 | 82
Cc1cc(=O)[nH]c(SCC(=O)NCC2CCCCC2)c1C#N | 1 | 1.1 | 5 | / | /
COc1ccc(OC(C)C(=O)N2CCCc3ccccc32)cc1 (stereo not drawn) | 1 | 1 | 14 | / | /
CN(C)CCCNc1cn[nH]c(=O)c1Cl | 1 | 1 | -3 | 105 | 89
N/C(=N\c1nc2c(c(=O)[nH]1)CCCC2)Nc1ccccc1 | 1 | 1.1 | 7 | 82 | 79
COc1ccnc(-n2cccc2C#N)c1C#N | 1 | 1 | -1 | / | /
Cc1ncc([N+](=O)[O-])n1Cc1cccc2ccccc12 | 1 | 0.9 | 57* | 95 | 94
O=C(Nc1ccccn1)[C@@H]1CCC(=O)N1C(=O)OCc1ccccc1 | 0.9 | 1 | -5 | 103 | 90
CN(C)c1ccc(P(=O)(Nc2cccc(C(F)(F)F)c2)N2CCOCC2)c(NC(=O)c2cccs2)c1 (stereo not drawn) | 0.8 | 0.8 | 59* | 68 | 70
Cc1c(NC(=O)C(C)OC(=O)c2ccc([N+](=O)[O-])s2)c(=O)n(-c2ccccc2)n1C (stereo not drawn) | 1 | 1.1 | 77* | / | /
COc1cccc(CNC(=O)C2CCN(S(=O)(=O)c3cccs3)CC2)c1 | 1 | 0.9 | -1 | 109 | 100
CC(Sc1nnc2ccccn12)C(=O)N1CCc2ccccc2C1 (stereo not drawn) | 1 | 1 | -3 | 91 | 91
